Compound activity deposited in PubChem by several laboratories.
MIN6 prolif: inducers of beta-cell replication in MIN6 cells; MIN6 cells proliferation, ATPlite luminescence, 48 h; cells starved in 0.2% serum; 100% = growth in 10% serum; proliferation, % at 10 µM; AID 2380; 0.29% of 330,000 active;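 active = compounds whose signal lies at least 3.5 SD above the mean of all wells on their plate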;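 also: 0% = DMSO-treated cells in low-serum medium and 100% = 10% serum control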
CRFBP-R2 block: blocks CRF-induced signaling of the CRF-BP/CRF-R2 complex | HEK293 CRF-R2/CRF-BP, CRF-induced calcium fluorescence | inhibition, % at 11.8 µM | 0.59% of 350,000 active;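 active = inhibition of the ligand-induced calcium signal above about 50% at the single tested concentration, limit read from the data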
hiPSC survival: hiPSC single-cell survival enhancement; 0.044% of 360,000 active; survival enhancement, % at 20 µM; ATPlite luminescence; 100% = ROCK inhibitor wells, 0% = DMSO; in the data active = survival enhancement above about 18%;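 also: cells exposed to compounds for 16 hours before the ATP read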
CRFR2-BP ag: agonists of human CRF-binding protein/CRF-R2 receptor complex. HEK293 CRF-R2/CRF-BP, calcium dye fluorescence (FLIPR); percent of saturating CRF peptide response. activation, % at 13.2 µM. 0.46% of 350,000 active;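 active = activation of at least 50%, plus an integration ratio under a set limit after plate pattern correction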;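 also: plate controls were neutral control wells without compound for no effect and CRF at EC100 for full effect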
UCH37 inh: blocks the human deubiquitinase UCH37 | purified proteasome/UCH37, Ub-AMC cleavage fluorescence | inhibition, % (concentration not given with the values) | 0.33% of 330,000 active;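 active = mean inhibition over replicate wells above about 20%, limit read from the data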;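 also: 0% = compound-free wells with enzyme and 100% = wells lacking proteasome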
Target sequence (Q9Y5K5 whole entry, looked up): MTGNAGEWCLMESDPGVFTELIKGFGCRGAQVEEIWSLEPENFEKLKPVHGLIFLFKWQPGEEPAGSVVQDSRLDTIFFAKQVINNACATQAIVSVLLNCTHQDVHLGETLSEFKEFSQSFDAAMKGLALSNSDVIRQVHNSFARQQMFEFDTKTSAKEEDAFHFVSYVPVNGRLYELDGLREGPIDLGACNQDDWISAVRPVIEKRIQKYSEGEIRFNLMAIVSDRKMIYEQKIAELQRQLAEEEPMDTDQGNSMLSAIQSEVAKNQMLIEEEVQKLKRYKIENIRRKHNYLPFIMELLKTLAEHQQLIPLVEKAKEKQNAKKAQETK
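system = Proteasome-associated human UCH37 deubiquitinase | amount = 0.15 nM proteasome as dispensed | medium = pH 7.4 Tris-HCl (50 mM) with ovalbumin, ATP-MgCl2, DTT | incubation = 30 min preincubation with enzyme, 25 min cleavage at room temperature | detection = AMC fluorescence 355/460 nm | read-out basis = percent inhibition | controls = no-proteasome and no-compound wells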
Cardio protect: protects H9c2 cardiomyocytes from peroxide injury. H2O2 injury protection, ATPLite, 2 h. protection from H2O2 cell death, % at 20 µM. 0.63% of 360,000 active;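 active = compounds giving at least 50% protection of heart cells from peroxide-induced death in the single-dose screen, raw or plate-pattern-corrected value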;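 also: 0% = DMSO wells with peroxide and 100% = DMSO wells without peroxide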
An asterisk follows results filed as active; . = not tested or not shown. An excerpt weighted towards active compounds, which were near 2.1% of everything screened.

SMILES	MIN6 prolif	CRFBP-R2 block	hiPSC survival	CRFR2-BP ag	UCH37 inh	Cardio protect
CCN(C)c1ccc(C=Nn2nnnc2N)cc1	.	.	.	.	-91.9	.
Cc1ccnc(N/C=C(\C#N)c2nc(-c3cccc(Br)c3)cs2)c1	-2.8	-249.8	-2.0	236.8*	2.0	9.9
O=C(COc1ccccc1)NCc1ccco1	.	65.3*	5.8	4.0	0.5	2.3
Oc1ccc(/C=N/Nc2nccnc2Cl)c(O)c1	-4.1	-35.0	-0.5	-2.1	.	52.3*
COc1ccc2[nH]c(=O)c(CN(Cc3nnnn3Cc3ccccc3)CC3CCCO3)cc2c1 (stereo unspecified)	-2.6	-34.5	0.5	0.6	-20.1	66.8*
CCc1ccc2nc3sc(C(=O)N4CCc5ccccc54)c(N)c3cc2c1	-5.3	.	.	.	.	.
Cc1cc(C)c2c(CC(=O)NN(C)C)coc2c1	3.7	24.2	-0.6	-2.5	5.4	-0.4
Cc1cccc(C)c1OCC(=O)NN=Cc1cccnc1	.	.	.	.	1.4	.
CC1CC1c1ccc(/C=C(\C#N)C(=O)Nc2cccc(Cl)c2Cl)o1 (stereo unspecified)	-4.3	-75.0	1.7	58.5*	-13.8	-6.9
CCOc1ccc(NS(=O)(=O)c2ccc(NC(=O)[C@@H]3CCCC[C@@H]3C(=O)O)cc2)cc1	-0.5	-224.6	-1.4	189.5*	0.9	-0.5
COc1ccc(C(=O)NN=Cc2ccc(OC(=O)c3cccs3)cc2)cc1	.	.	.	.	-1.8	.
O=C(/C=C/c1ccc(O)c(O)c1)c1ccc(S(=O)(=O)N2CCCCCC2)cc1	-4.3	-33.0	-2.1	-0.7	2.6	73.9*
Cn1c(=O)c2[nH]c(N=NN3CCCCC3)nc2n(C)c1=O	.	-2.4	-1.7	-1.6	22.4*	0.9
O=c1c([N+](=O)[O-])cn(Cc2ccccc2)c(=O)n1Cc1ccccc1	.	-74.8	0.5	56.1*	8.2	-1.0
COc1cc(C(=O)NCCCNc2nc3cc(C)cc(C)c3cc2C#N)cc(OC)c1OC	-3.4	3.7	0.9	1.3	-121.8	81.3*
Cc1ccc(C)n1NC(=O)c1ccccc1O	-0.9	79.5*	-0.3	2.9	-4.8	-7.5
COc1ccc(C(=O)Nc2cccc(C(C)=NNC(=O)c3ccoc3C)c2)cc1OC	.	.	.	.	-0.5	.
CC(=O)Nc1cccc(NC(=O)c2sc3ncn(CC(=O)N4CCCCC4)c(=O)c3c2C)c1	.	-11.0	-0.3	0.9	7.0	7.6
Brc1ccc(-c2noc(CCc3ccccc3)n2)o1	0.6	61.2*	3.8	1.5	2.1	-23.2
CCOc1ccc(S(=O)(=O)N2CCN(C(=O)c3ccncc3)CC2)cc1	-3.7	61.6*	-0.1	0.7	-0.6	-8.2
O=C(NN=Cc1ccc(-c2cccc(Cl)c2)o1)C(=O)NC1CCCC1	.	.	.	.	-76.6	.
COC(=O)c1ccc(Cn2c(C)c(C(=O)NCc3cccs3)sc2=O)o1	.	.	-2.4	.	.	51.9*
CC1(C)CC(=NNC(=O)c2n[nH]c3c2CCC3)CC(C)(C)N1	-1.9	5.0	3.6	-0.4	31.3*	8.1
CN1CCN(N=Cc2ccc(Cl)c(Cl)c2)CC1	.	.	.	.	3.0	.
CC1CC(C)(C)N(C(=O)CN2CCN(C)CC2)c2ccccc21 (stereo unspecified)	-3.7	-8.9	-0.5	0.7	2.1	-5.5
SMILES	MIN6 prolif	CRFBP-R2 block	hiPSC survival	CRFR2-BP ag	UCH37 inh	Cardio protect
CC(=NNC(=O)C1CC1)c1ccc2c(c1)OCCO2	.	.	.	.	-1.3	.
Cc1ccc(C)n1NC(=O)c1ccccc1[N+](=O)[O-]	2.3	-19.1	1.2	0.9	2.1	-4.1
COc1cc(/C=C2\COC/C(=C\c3ccc(O)c(OC)c3)C2=O)ccc1O	-4.1	-4.6	-0.8	-1.5	7.6	53.4*
O=C(NN=Cc1ccccn1)C(=O)N1CCCCCC1	.	.	.	.	3.3	.
Cc1nc2ccccc2c(=O)n1N=Cc1ccc(O)cc1O	.	.	.	.	0.1	.
CC(=NOC(=O)c1c(-c2ccccc2Cl)noc1C)c1nccs1	.	.	.	.	-0.8	.
O=C(CCc1nc2ccccc2c(=O)[nH]1)Nc1nc(-c2cccs2)cs1	-0.2	-10.9	0.5	7.1	2.9	64.7*
CN1c2ccsc2C(O)=C(C(=S)Nc2ccccc2)S1(=O)=O	-3.7	-28.3	1.1	-0.1	20.5*	1.1
CCOc1ccc(NC(=O)Cn2c(=O)oc3cc(Cl)ccc32)cc1	-4.2	12.1	1.1	-2.2	-1.0	-4.0
COc1cc(-c2nnc(-c3cc(OC)c(OC)c(OC)c3)o2)cc(OC)c1OC	0.1	4.9	-2.1	-1.6	-82.7	65.5*
COc1cc(/C=C2\SC(=Nc3ccc(Cl)c(C(=O)O)c3)NC2=O)c(Br)c(Br)c1O	-2.4	-194.4	-0.4	201.2*	.	-2.8
Cn1c(=O)c2[nH]c(NN=Cc3ccccc3)nc2n(C)c1=O	.	8.5	1.6	-5.9	8.2	15.6
Cc1ccc(N2C(=S)NC3c4cc(Cl)ccc4OC2(C)C3C(=O)N(C)C)cc1 (stereo unspecified)	10.2*	-15.0	0.1	0.3	0.9	32.2
Clc1ccc(Cn2cc(C=Nn3cnnc3)c3ccccc32)cc1	.	.	.	.	1.8	.
C=CCN1C(=O)c2cccc3c(N4CCCCC4)ccc(c23)C1=O	3.1	-344.1	0.3	255.5*	-6.1	-15.4
CC(Cc1ccccc1)=NNC(=O)C1CCCCC1	.	.	.	.	2.9	.
Cc1ccc(OCC(=O)Nc2cc(Cl)ccc2-n2cncn2)c(C)c1	.	-3.6	1.2	-1.2	.	-0.7
CC(C)(C)OC(=O)C[C@@H]1C/C=C\C[C@@H](CC(=O)N(CCO)Cc2ccccc2)C(=O)NC[C@H](c2ccccc2)OC1=O	-2.3	-8.1	1.8	-1.4	-0.5	92.2*
O=C(NNC(=S)NC1CCCCC1)c1sc2ccccc2c1Cl	-2.8	12.5	0.8	5.8	-2.8	-12.6
CCc1nc(N=Nc2c(O)[nH]c3ccccc23)c2c3c(sc2n1)CCC3	-5.1	5.2	3.3	7.6	3.4	69.4*
C/C(C=NNC(=O)c1n[nH]c2c1CCC2)=C\c1ccccc1	.	.	.	.	3.7	.
O=C(N/N=C/c1ccccn1)c1ccc(NC(=O)c2cccc([N+](=O)[O-])c2)cc1	-0.5	-0.3	-0.4	6.0	.	69.3*
CC(=NNc1nncc2ccccc12)c1ccc(C(C)(C)C)cc1	.	.	.	.	3.3	.
N#Cc1c(C(F)(F)F)cc(-c2ccccc2)nc1SCc1nc(N)nc(N2CCOCC2)n1	-1.7	-81.9	7.4	68.9*	2.6	-3.8
CCCN(CCC)c1ccc(C=NNC(=O)CN2CCOCC2)cc1	.	.	.	.	-236.5	.
